The values below come from article PMC7606739 (FASEB journal : official publication of the Federation of …, 2020).

Assay [1] has as its target T1, zebrafish 12-LOX (zf12-LOX, Alox12) (Danio rerio, UniProt A0ACM8Q0F4).
T1 sequence (A0ACM8Q0F4 1-670): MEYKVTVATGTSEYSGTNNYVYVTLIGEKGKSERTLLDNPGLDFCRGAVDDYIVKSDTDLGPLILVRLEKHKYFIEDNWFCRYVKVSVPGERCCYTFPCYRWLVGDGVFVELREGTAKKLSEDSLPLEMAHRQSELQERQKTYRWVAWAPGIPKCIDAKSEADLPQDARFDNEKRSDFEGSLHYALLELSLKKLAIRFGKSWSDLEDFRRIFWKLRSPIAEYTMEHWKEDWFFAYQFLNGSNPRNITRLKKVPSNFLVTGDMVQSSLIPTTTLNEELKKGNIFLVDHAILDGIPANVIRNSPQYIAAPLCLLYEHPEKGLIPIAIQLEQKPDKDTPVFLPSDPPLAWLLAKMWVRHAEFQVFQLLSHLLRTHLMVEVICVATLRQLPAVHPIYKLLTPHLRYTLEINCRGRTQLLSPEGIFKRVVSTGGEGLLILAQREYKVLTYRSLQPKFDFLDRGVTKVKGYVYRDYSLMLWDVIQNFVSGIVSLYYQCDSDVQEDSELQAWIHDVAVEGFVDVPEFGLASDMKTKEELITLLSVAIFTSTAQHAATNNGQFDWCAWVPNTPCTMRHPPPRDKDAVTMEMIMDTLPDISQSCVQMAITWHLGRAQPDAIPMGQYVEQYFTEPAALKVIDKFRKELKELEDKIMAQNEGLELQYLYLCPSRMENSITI
Kind of assay: UV-Vis lipoxygenase rate assay. The class given is biochemical. Summed up:
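N-terminal 6xHis-tagged zf12-LOX, expressed from a pFastBac construct, purified on nickel-iminodiacetic acid agarose (>90% pure by SDS-PAGE). Reaction in 25 mM HEPES (pH 8.00), 0.01% Triton X-100, 10 μM arachidonic acid, run as a steady-state kinetic UV-Vis assay. Enzymatic rate measured at six inhibitor concentrations in triplicate; IC50 from a hyperbolic saturation curve fit of rate versus concentration.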

The target in assay [2] is T2, human 12-LOX (Human ALOX12) (Homo sapiens, UniProt P18054).
T2 sequence (P18054 1-663): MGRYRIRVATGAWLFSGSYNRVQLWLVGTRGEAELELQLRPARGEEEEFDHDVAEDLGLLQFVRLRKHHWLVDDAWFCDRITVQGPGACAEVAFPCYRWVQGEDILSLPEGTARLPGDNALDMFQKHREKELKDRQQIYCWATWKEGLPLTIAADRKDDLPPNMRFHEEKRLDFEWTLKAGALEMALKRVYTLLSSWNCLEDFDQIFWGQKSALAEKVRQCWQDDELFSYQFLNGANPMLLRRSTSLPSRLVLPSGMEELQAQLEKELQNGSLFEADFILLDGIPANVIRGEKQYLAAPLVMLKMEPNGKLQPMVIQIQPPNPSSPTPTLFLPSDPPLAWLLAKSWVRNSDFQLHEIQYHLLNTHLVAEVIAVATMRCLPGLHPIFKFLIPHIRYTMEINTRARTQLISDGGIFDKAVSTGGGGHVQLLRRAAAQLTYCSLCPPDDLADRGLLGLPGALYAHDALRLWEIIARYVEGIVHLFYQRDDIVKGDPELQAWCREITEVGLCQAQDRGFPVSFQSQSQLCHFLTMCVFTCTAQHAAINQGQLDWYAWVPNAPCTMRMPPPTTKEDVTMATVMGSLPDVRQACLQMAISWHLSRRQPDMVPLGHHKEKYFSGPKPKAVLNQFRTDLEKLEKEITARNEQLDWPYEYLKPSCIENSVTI
Description: biochemical.

Consider `CNc1oc(-c2cccc3ccccc23)nc1C#N` [ML351], for which the figures for the IC50 in assay [1] and in assay [2] were over 100 µM and over 50 µM, respectively.

What is called IC50 is the concentration at which inhibition is half-maximal. A higher IC50 goes with weaker potency.
